An excerpt weighted towards active compounds, which were near 1.7% of everything screened.
IDE cell activ = human IDE activators in live cells, primary screen, fluorescence polarization, HEK cells, FAbeta-B substrate | AID 493087, 2011 | activation, % at 5.96 µM | hit rate 0.073% among 340,000 | Insulin-degrading enzyme (Homo sapiens), P14735 | FAbeta-B cleavage; 0% vehicle, 100% cell-free pure enzyme wells;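 active = activation above the mean of all tested compounds plus 3 SD, set per screening campaign, cut at about 17% in these data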
TPT1 inhibitor = Candida albicans TPT1 enzyme inhibitors, primary screen, biochemical, fluorescence polarization. tRNA 2'-phosphotransferase TPT1 (Candida albicans SC5314). recombinant caTPT1, FP RNA substrate dephosphorylation. inhibition, % at 5 µM. hit rate 0.81% among 300,000. AID 1962, 2009;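 active = inhibition above the mean of all tested compounds plus 3 SD, set per screening campaign, cut at about 24% in these data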;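 note: plate controls were DMSO alone for no effect and ferristatin control at 100 nM for full effect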
HNF4A DNA FP = change in binding of human HNF4A to DNA, primary screen, biochemical, fluorescence polarization, FITC-DNA; Hepatocyte nuclear factor 4-alpha (Homo sapiens), P41235; hit rate 0.3% among 360,000; 1 h; activity change, % at 10 µM; in the data active = activity change above about 30%, passing the limit was not always enough
Rpn11 inh = Rpn11 (PSMD14) deubiquitinase inhibitors, primary screen, biochemical, fluorescence polarization, uHTS. hit rate 0.59% among 360,000. human 26S proteasome, Ub4-pepOG fluorescence polarization; 20S core pre-blocked with epoxomicin. 26S proteasome non-ATPase regulatory subunit 14 (Homo sapiens), O00487. calls only at 20 µM;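 active = inhibition at 20 µM, scaled to each plate's controls, above about 33%, limit read from the data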
CSN deneddyl inh = inhibitors of CSN-mediated cullin deneddylation, primary screen, biochemical, fluorescence polarization, uHTS. COP9 signalosome complex subunit 5 (Homo sapiens), Q92905. Purified CSN, SCF-Nedd8-OG deneddylation. inhibition, % at 12.5 µM. hit rate 0.38% among 360,000;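 active = pattern-corrected inhibition above about 35%, with an unprinted fluorescence ratio check between 0.5 and 1.5, limit read from the data, passing the limit was not always enough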;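 note: 0% = enzyme with substrate and 100% = substrate without enzyme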
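Test system: purified human Csn5 enzyme expressed in HEK293T cells. Amount: 0.24 nM enzyme. Reagent: SCFSkp2-Nedd8OG substrate at 10 nM final. Schedule: 90 min incubation of compound, enzyme and substrate at room temperature. Detection: fluorescence polarization. Read-out: % inhibition of substrate cleavage by Csn5.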
IDE cell inh = human IDE inhibitors in live cells, primary screen, fluorescence polarization, HEK cells, FAbetaB substrate. Insulin-degrading enzyme (Homo sapiens), P14735. FAbetaB cleavage. inhibition, % at 5.59 µM. hit rate 0.41% among 320,000. AID 434962, 2010;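 active = percent inhibition above the average of all tested compounds plus 3 SD, set per screening campaign, cut at about 16% in these data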;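 note: IDE supplied by intact live HEK cells; FP after avidin binding of uncleaved biotin substrate so inhibition keeps polarization high; 0% = DMSO wells and 100% = 60 µM reference IDE inhibitor Ii1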
Rpn11 inh conf = Rpn11 (PSMD14) deubiquitinase inhibitors, confirmation, biochemical, fluorescence polarization, single concentration; shares compounds with Rpn11 inh; purified human 26S proteasome, Ub4-pepOG fluorescence polarization; proteasome pretreated with epoxomicin; inhibition, % at 20 µM; hit rate 29% among 1,900; AID 602318, 2012
MMP-2 counter = MMP-2 enzyme inhibition, confirmation, counter-screen for RPN11 inhibitor project, biochemical, fluorescence, single concentration; inhibition, % at 20 µM; recombinant MMP-2, FRET peptide cleavage fluorescence; shares compounds with Rpn11 inh; hit rate 4% among 1,900; AID 602330, 2012;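 note: human MMP-2 activated beforehand with APMA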
Target sequence (P08253 whole entry, looked up): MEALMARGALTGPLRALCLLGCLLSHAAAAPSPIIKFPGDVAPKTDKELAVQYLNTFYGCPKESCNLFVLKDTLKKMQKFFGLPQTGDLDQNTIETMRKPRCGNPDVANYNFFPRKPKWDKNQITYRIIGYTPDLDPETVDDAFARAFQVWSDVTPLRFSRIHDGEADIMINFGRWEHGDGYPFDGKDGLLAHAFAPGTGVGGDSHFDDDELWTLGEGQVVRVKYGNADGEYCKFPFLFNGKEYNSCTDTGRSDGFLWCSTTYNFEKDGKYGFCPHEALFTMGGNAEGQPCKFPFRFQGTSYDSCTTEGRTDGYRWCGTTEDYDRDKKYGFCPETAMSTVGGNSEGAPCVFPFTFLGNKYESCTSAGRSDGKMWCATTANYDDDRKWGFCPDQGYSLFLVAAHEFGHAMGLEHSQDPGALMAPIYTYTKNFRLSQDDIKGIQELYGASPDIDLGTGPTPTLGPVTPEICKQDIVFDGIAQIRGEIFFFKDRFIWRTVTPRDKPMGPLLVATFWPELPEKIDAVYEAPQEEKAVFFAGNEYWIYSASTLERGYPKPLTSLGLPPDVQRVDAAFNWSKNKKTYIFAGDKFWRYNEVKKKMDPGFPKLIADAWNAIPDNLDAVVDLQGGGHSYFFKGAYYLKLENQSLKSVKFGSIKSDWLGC
Thrombin inh = bovine thrombin protease inhibition, confirmation, counter-screen for Rpn11 inhibitor project, biochemical, fluorescence polarization, single concentration | shares compounds with Rpn11 inh | bovine thrombin cleavage of Ub4-pepOG | inhibition, % at 20 µM | hit rate 13% among 1,900;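 active = mean inhibition at least 40% at 20 µM, or signal 3 deviations below plate average, so some actives read negative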;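 note: plate controls were thrombin with DMSO for no effect and buffer wells lacking thrombin for full effect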
An asterisk follows results filed as active. Cut-off read from the data, not from the text of the source, unless noted: active = inhibition above about 40%; inactive = the rest.

CC(=O)C1=C(O)C(=CC=Cc2ccccc2)OC1=O was read as HNF4A DNA FP 60*, Rpn11 inh active, CSN deneddyl inh 9, Rpn11 inh conf 43*, MMP-2 counter -17 and Thrombin inh 26.
`CC(=O)c1cccc(NC(=O)c2cccc3c(-c4cccc(C(N)=O)c4)coc23)c1` gave HNF4A DNA FP 1, Rpn11 inh active, CSN deneddyl inh 22, Rpn11 inh conf 31, MMP-2 counter -25 and Thrombin inh 57*.
Oc1cc(O)c(CN2CCOCC2)cc1CN1CCOCC1 was read as IDE cell activ 6, HNF4A DNA FP -1, Rpn11 inh inactive and CSN deneddyl inh 3.
Screening N#Cc1c(-c2ccccc2)cc(-c2ccccc2)[nH]c1=O returned IDE cell activ 5, TPT1 inhibitor -3, HNF4A DNA FP 2, Rpn11 inh inactive, CSN deneddyl inh 1 and IDE cell inh 4.
For COc1ccc2nc(N3C(=O)/C(=C/c4ccc(Cl)cc4)NC3=S)sc2c1 the results were IDE cell activ -3, HNF4A DNA FP -2, Rpn11 inh active, CSN deneddyl inh 18, Rpn11 inh conf 56*, MMP-2 counter -22 and Thrombin inh 25.
CCCN(CC(=O)Nc1cc(C)on1)S(=O)(=O)c1cccc(C(F)(F)F)c1 was read as IDE cell activ 0, TPT1 inhibitor -3, HNF4A DNA FP 5, Rpn11 inh active, CSN deneddyl inh 1, IDE cell inh 4, Rpn11 inh conf -5, MMP-2 counter 21 and Thrombin inh 1.
CCN(CC)C(=O)CSc1nc2c(sc(=S)n2CC)c(=O)n1-c1ccccc1 was read as IDE cell activ -2, TPT1 inhibitor 0, HNF4A DNA FP 8, Rpn11 inh inactive, CSN deneddyl inh 7 and IDE cell inh 4.
For CCN1/C(=C2/OC(=S)N(C)C2=O)Sc2ccccc21 the results were IDE cell activ -3, HNF4A DNA FP 2, Rpn11 inh inactive and CSN deneddyl inh 5.
For Cc1ccc(C(=O)CSc2nc(-c3ccccc3)ccc2C#N)cc1 the results were IDE cell activ -2, TPT1 inhibitor 24, HNF4A DNA FP 5, CSN deneddyl inh 5 and IDE cell inh 3.
